Legend:
[1] = Plasma clearance in rhesus monkey at 3 mg/kg, iv and 10 mg/kg, po; assay type: ADME, organism-based, Macaca mulatta
Method in brief: (§1)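 Rhesus pharmacokinetics: 3 mg/kg iv and 10 mg/kg po, HCl salt. Clp, t1/2, Vdss, Cmax, AUC, oral t1/2 and %F reported.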

[2] = Half life in rhesus monkey at 3 mg/kg, iv and 10 mg/kg, po; assay type: ADME, organism-based, Macaca mulatta; details: in vivo; method in brief: as §1
[3] = Volume of distribution at steady state in rhesus monkey at 3 mg/kg, iv and 10 mg/kg, po; assay type: ADME, organism-based, Macaca mulatta; details: in vivo, read-out: Vdss; method in brief: as §1
[4] = Cmax in rhesus monkey at 3 mg/kg, iv and 10 mg/kg, po; assay type: ADME, organism-based, Macaca mulatta; details: in vivo; method in brief: as §1
[5] = AUC in rhesus monkey at 3 mg/kg, iv and 10 mg/kg, po; assay type: ADME, organism-based, Macaca mulatta; details: plasma; method in brief: as §1
[6] = Half life in rhesus monkey at 10 mg/kg, po; assay type: ADME, organism-based, Macaca mulatta; parameters: dose 10 mg/kg, route oral; details: in vivo
[7] = Bioavailability in rhesus monkey at 3 mg/kg, iv and 10 mg/kg, po; assay type: ADME, organism-based, Macaca mulatta; details: in vivo; method in brief: as §1
[8] = biological target: Nitric oxide synthase, inducible (Homo sapiens, UniProt P35228); experiment: Inhibition of human iNOS expressed in HEK293 cells assessed as inhibition of nitric oxide production after 18 hrs using 2,3-diaminonaphthalene by fluorescence assay; assay type: cell-based
Method in brief: (§2)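 HEK293 cells grown to ~70% confluence in DMEM/10% FBS with pen/strep, transiently transfected with 10 μg human or murine iNOS plasmid plus Fugene 6 for 4 h at 37 °C, 10% CO2. Cells replated at 5e5 cells/mL and dosed with compound at once; 1400W (100 μM final) as positive control. After 18 h, DAN (10 μg/mL final) in HCl (0.1 N final) added for 20 min at room temperature. Fluorescence read after NaOH (0.12 N final).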

[9] = biological target: T1, Nitric oxide synthase 1 (Homo sapiens, UniProt P29475); experiment: Inhibition of human nNOS expressed in HEK293 cells assessed as inhibition ionomycin induced nitric oxide production incubated for 24 hrs measured after 18 hrs of ionomycin challenge using 2,3-diaminonaphthalene by fluorescence assay; assay type: cell-based
Method in brief: (§3)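 HEK293 cells transfected for 4 h at 37 °C with human nNOS (10 μg) or human eNOS (15 μg) plasmid (Fugene 6, 3:1). Cells replated at 5e5 cells/mL and dosed with compound at once; SEITU (100 μM final) as positive control. After 24 h, cells activated with A23187 (83 nM final) for eNOS or ionomycin (30 μM final) for nNOS. NO read 18 h later as nitrite-DAN fluorescence.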

[10] = biological target: T2, Nitric oxide synthase 3 (Homo sapiens, UniProt P29474); experiment: Inhibition of human eNOS expressed in HEK293 cells assessed as inhibition A23187 induced nitric oxide production incubated for 24 hrs measured after 18 hrs of […] challenge using 2,3-diaminonaphthalene by fluorescence assay; assay type: cell-based; method in brief: as §3
T2 sequence (P29474 whole entry): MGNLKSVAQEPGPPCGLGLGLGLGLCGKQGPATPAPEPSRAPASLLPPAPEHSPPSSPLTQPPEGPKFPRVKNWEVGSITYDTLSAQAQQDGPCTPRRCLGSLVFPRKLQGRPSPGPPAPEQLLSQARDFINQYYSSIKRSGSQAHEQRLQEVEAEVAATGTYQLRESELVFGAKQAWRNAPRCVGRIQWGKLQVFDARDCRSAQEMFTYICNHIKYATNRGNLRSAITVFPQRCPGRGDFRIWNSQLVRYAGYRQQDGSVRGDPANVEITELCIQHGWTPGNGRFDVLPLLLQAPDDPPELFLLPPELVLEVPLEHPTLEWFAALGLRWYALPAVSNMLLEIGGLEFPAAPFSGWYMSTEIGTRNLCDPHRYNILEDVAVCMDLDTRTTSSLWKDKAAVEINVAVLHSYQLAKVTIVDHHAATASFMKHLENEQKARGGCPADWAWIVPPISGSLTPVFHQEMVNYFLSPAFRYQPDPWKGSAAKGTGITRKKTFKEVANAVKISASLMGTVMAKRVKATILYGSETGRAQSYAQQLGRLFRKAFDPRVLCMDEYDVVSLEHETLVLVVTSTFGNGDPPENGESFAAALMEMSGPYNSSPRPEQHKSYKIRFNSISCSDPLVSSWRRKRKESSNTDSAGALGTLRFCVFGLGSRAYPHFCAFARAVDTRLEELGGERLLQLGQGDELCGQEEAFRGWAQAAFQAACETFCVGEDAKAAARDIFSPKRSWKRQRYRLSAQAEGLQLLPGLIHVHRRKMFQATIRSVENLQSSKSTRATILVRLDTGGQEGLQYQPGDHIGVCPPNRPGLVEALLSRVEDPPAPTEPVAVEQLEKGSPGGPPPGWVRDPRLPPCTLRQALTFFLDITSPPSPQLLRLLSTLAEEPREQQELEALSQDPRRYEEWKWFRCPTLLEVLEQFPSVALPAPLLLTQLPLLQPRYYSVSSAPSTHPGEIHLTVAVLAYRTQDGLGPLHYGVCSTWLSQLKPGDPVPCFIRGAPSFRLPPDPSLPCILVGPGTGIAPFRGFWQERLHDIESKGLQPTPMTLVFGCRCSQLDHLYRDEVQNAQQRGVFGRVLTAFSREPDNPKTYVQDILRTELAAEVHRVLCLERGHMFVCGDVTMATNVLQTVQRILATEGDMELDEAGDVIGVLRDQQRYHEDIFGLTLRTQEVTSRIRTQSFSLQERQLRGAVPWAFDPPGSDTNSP

[11] = tested on: Liver; experiment: Half life in mouse liver microsomes assessed as formation of oxidation product and glucuronide conjugate; assay type: ADME, Microsome
Method in brief: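 Mouse liver microsomes run under combined phase I oxidation and phase II glucuronide conjugation; half-life reported in minutes.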

[12] = organism: Homo sapiens; experiment: Ratio of IC50 for human eNOS to EC50 for human iNOS
[13] = organism: Homo sapiens; experiment: Ratio of IC50 for human nNOS to EC50 for human iNOS
[14] = biological target: T3, Nitric oxide synthase 3 (Homo sapiens) (UniProt P29474); experiment: Inhibition of human eNOS expressed in HEK293 cells assessed as inhibition A23187 induced nitric oxide production at 100 uM incubated for 24 hrs measured after 18 hrs of […] challenge using 2,3-diaminonaphthalene by fluorescence assay; assay type: cell-based
T3 sequence (whole entry): T2 sequence (P29474 whole entry)

[15] = biological target: T1, Nitric oxide synthase 1; experiment: Inhibition of human nNOS expressed in HEK293 cells assessed as inhibition ionomycin induced nitric oxide production at 10 uM incubated for 24 hrs measured after 18 hrs of ionomycin challenge using 2,3-diaminonaphthalene by fluorescence assay; assay type: cell-based
[16] = Cmax in mouse at 3 mg/kg, iv and 10 mg/kg, po; assay type: ADME, organism-based; details: in vivo
[17] = AUC in mouse at 3 mg/kg, iv and 10 mg/kg, po; assay type: ADME, organism-based; details: plasma
[18] = Half life in mouse at 10 mg/kg, po; assay type: ADME, organism-based; parameters: dose 10 mg/kg, route oral; details: in vivo
[19] = biological target: T4, Nitric oxide synthase, inducible (Mus musculus, UniProt P29477); experiment: Inhibition of mouse iNOS expressed in HEK293 cells assessed as inhibition of nitric oxide production after 18 hrs using 2,3-diaminonaphthalene by fluorescence assay; assay type: cell-based; method in brief: as §2
T4 sequence (P29477 whole entry): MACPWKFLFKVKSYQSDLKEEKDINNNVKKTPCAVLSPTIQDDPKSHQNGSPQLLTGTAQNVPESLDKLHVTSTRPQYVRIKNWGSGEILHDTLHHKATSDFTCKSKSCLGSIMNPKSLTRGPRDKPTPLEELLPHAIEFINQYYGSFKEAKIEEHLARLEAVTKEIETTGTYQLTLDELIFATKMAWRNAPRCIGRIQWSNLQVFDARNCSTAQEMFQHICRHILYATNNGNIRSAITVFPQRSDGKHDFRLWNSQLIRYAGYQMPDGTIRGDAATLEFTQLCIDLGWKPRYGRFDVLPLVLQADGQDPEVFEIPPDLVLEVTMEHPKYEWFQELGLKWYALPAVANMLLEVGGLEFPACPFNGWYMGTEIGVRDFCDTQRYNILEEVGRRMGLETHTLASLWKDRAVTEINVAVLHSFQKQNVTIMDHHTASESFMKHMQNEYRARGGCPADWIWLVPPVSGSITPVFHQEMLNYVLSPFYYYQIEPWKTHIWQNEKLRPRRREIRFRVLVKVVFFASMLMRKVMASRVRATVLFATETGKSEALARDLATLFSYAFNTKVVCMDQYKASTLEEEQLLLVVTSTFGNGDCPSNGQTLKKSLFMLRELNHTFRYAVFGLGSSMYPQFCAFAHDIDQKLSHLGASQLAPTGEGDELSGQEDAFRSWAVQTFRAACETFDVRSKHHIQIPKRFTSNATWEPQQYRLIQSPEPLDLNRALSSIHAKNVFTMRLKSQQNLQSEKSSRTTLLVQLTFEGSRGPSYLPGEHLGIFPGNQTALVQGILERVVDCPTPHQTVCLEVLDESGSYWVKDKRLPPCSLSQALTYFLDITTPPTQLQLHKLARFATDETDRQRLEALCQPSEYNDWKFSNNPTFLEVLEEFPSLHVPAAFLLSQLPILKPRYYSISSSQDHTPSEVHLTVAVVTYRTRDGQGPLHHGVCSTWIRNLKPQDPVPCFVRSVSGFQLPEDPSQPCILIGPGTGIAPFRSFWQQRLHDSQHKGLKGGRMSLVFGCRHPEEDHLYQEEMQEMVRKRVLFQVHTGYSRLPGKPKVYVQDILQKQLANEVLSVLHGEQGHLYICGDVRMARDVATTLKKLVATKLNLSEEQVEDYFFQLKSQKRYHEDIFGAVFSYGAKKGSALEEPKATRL

[20] = tested on: Mus musculus; experiment: Inhibition of LPS-induced iNOS activation in BALB/c mouse assessed as plasma nitrate levels administered via oral gavage before LPS challenge measured after 6 to 8 hrs using 2,3-diaminonaphthalene by fluorescence assay; assay type: functional
Method in brief: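 Male BALB/c mice dosed by oral gavage (90% PEG/5% Tween 80/5% PVP + 0.5% w/v CMC) immediately before LPS (10 mg/kg ip in 0.9% NaCl). Mice killed at 6 h. EDTA plasma analysed for nitrate and drug levels; nitrite measured by DAN fluorescence.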

T1 sequence (P29475 whole entry): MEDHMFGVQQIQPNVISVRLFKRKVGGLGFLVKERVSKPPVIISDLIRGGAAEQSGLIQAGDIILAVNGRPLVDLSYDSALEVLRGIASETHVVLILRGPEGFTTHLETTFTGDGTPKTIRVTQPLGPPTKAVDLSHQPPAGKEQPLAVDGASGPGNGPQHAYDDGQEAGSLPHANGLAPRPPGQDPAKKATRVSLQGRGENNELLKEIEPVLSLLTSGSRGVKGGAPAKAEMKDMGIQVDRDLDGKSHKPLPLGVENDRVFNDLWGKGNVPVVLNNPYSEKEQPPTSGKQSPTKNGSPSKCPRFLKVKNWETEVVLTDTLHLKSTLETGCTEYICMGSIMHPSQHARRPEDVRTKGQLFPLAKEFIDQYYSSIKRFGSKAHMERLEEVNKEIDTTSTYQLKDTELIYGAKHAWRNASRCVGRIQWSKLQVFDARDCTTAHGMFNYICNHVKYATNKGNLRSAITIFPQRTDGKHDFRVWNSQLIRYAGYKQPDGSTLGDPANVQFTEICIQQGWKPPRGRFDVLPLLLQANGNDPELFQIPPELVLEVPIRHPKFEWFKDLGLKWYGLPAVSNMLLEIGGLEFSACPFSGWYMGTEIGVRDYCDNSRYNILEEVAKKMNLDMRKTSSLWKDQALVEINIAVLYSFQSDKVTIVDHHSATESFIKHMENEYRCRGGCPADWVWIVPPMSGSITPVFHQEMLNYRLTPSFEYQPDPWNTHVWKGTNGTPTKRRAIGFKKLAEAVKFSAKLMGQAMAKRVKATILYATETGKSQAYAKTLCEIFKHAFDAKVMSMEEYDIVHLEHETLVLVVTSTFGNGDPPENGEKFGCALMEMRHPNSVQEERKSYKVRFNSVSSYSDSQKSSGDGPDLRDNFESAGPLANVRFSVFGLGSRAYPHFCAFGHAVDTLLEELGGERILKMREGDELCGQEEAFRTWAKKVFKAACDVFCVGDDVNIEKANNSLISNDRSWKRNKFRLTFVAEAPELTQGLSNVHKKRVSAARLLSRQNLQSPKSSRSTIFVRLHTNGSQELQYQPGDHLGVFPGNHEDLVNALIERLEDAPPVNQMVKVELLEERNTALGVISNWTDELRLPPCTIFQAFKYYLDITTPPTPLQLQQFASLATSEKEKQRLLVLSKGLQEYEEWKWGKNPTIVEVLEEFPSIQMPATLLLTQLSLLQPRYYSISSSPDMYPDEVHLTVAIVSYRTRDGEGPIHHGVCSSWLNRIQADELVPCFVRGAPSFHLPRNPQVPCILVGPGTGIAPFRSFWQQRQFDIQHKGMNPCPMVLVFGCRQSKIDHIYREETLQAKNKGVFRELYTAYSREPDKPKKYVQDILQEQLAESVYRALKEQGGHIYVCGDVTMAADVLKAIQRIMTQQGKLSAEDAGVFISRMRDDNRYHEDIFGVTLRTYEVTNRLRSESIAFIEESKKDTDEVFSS
Chain of Nitric oxide synthase, inducible (Homo sapiens, UniProt P35228) (P35228 whole entry): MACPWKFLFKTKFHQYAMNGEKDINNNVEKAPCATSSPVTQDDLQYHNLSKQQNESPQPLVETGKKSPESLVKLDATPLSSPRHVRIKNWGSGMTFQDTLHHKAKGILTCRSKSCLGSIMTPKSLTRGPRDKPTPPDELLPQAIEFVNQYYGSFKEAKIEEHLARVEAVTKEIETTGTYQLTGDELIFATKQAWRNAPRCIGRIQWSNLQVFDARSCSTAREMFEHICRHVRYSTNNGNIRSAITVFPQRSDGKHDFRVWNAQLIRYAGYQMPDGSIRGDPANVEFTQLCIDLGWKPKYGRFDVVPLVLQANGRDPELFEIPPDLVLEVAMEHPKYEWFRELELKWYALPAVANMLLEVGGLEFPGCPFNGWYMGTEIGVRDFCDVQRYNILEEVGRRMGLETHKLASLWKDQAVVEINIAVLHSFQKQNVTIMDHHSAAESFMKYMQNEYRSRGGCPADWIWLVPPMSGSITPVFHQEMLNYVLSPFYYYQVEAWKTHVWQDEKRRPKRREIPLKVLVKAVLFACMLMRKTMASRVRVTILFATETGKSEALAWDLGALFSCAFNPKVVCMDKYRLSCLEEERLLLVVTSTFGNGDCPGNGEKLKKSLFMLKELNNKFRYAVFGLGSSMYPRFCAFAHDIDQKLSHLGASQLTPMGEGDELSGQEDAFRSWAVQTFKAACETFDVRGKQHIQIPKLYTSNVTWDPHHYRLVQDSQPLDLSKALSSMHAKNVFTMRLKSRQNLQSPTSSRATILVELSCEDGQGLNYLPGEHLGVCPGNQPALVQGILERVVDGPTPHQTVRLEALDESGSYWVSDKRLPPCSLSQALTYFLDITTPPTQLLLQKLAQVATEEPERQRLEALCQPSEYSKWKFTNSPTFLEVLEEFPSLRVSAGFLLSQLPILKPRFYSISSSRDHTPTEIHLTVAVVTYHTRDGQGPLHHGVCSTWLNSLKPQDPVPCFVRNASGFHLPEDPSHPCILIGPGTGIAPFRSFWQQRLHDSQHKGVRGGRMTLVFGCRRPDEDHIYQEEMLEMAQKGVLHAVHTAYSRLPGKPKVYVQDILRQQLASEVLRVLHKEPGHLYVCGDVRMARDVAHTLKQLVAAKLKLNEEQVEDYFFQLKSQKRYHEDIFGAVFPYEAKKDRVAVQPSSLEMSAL

Row | SMILES | clearance [1] | half-life [2] | Vd [3] | Cmax [4] | AUC [5] | half-life [6] | bioavailability [7] | EC50 [8] | EC50 [9] | EC50 [10] | t1/2 [11] | Ratio EC50 [12] | Ratio EC50 [13] | inhibition [14] | inhibition [15] | Cmax [16] | AUC [17] | half-life [18] | EC50 [19] | ED50 [20]
1 | Cl.O=c1cc(Cn2c(C3CCC3)nc3nccnc32)c2cccc(F)c2[nH]1 | 4.3 mL/min/kg | 6.8 h | 1.2 L/kg | 1800 ng/mL | 23000 ng·h/mL | 10 h | 93% |  |  |  |  |  |  |  |  |  |  |  |  | 
2 | CC(C)Cc1nc2nccnc2n1Cc1cc(=O)[nH]c2c(F)c(F)ccc12.Cl | 18 mL/min/kg | 21 h | 19 L/kg | 210 ng/mL | 3200 ng·h/mL | 15 h | 59% |  |  |  |  |  |  |  |  |  |  |  |  | 
3 | Cl.O=c1cc(Cn2c(C3CCC3)nc3nccnc32)c2ccc(F)c(F)c2[nH]1 | 6 mL/min/kg | 13 h | 3 L/kg | 3300 ng/mL | 18000 ng·h/mL | 9 h | 63% |  |  |  |  |  |  |  |  |  |  |  |  | 
4 | O=c1cc(Cn2c(CC3CCCC3)nc3ccccc32)c2ccc(F)c(F)c2[nH]1 |  |  |  |  |  |  |  | 1770 nM | > 10000 nM | > 100000 nM | > 2 h | > 56 | > 6 | < 50% | < 50% |  |  |  |  | 
5 | O=c1cc(Cn2c(C3CCC3)nc3ccccc32)c2ccc(F)c(F)c2[nH]1 |  |  |  |  |  |  |  | 260 nM | 320 nM | 5900 nM | > 2 h | 23 | 1.2 |  |  | 5700 ng/mL | 10000 ng·h/mL | 1.4 h | 2100 nM | 4 mg/kg

Source: ChEMBL document CHEMBL1800057, “Discovery of dual inducible/neuronal nitric oxide synthase (iNOS/nNOS) inhibitor development candidate 4-((2-cyclobutyl-1H-imidazo[4,5-b]pyrazin-1-yl)methyl)-7,8-difluoroquinolin-2(1H)-one (KD7332) part 2: identification of a novel, potent, and selective series of benzimidazole-quinolinone …” (J Med Chem, 2010)
